In ChEMBL document CHEMBL1275500, “Characterization of the new metallo-beta-lactamase VIM-13 and its integron-borne gene from a Pseudomonas aeruginosa clinical isolate in Spain” (Antimicrob Agents Chemother, 2008):
Values after ≈ are worked out from the molar mass of the structure shown.

What was measured:
[1] = target: Beta-lactamase VIM-1 (Pseudomonas aeruginosa, UniProt Q9XAY4); assay: Inhibition of Pseudomonas aeruginosa VIM-1 beta-lactamase after 10 mins
Summary of the method: (§1)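 Zn2+-removal inactivation of purified VIM-1 or VIM-13, tested with varied concentrations of EDTA, dipicolinic acid or 1,10-o-phenanthroline. Enzyme and chelator were incubated 10 min at 20°C in 50 mM HEPES pH 7.5 with 20 μg/ml BSA, then 100 μM imipenem hydrolysis was measured as the reporter. IC50 is the chelator level halving hydrolytic activity.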

[2] = target: Class B carbapenemase VIM-13 (Pseudomonas aeruginosa, UniProt Q2HY42); assay: Inhibition of Pseudomonas aeruginosa VIM-13 beta-lactamase after 10 mins; summary of the method: as §1
[3] = tested on: Pseudomonas aeruginosa; assay: Antimicrobial activity against Pseudomonas aeruginosa isolate PA-SD2 harboring blaVIM-1 gene by Etest method; format: functional
[4] = tested on: Pseudomonas aeruginosa; assay: Antimicrobial activity against Pseudomonas aeruginosa isolate PA-SL2 harboring blaVIM-13 gene by Etest method; format: functional
[5] = tested on: Pseudomonas aeruginosa; assay: Antimicrobial activity against Pseudomonas aeruginosa PAO1 harboring pUCP carrying VIM-1 gene by Etest method; format: functional
Summary of the method: (§2)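 Etest MICs of piperacillin, piperacillin-tazobactam, ceftazidime, cefepime, cefotaxime, aztreonam, imipenem and meropenem, run per manufacturer's recommendations. Strains were E. coli XL1-Blue or P. aeruginosa PAO1 carrying pUCP24-derived plasmids with blaVIM-1 or blaVIM-13 (cloned by EcoRI) inserted in the lacZ-promoter orientation. E. coli transformants were selected on 10 μg/ml gentamicin MacConkey agar; PAO1 electroporants were selected on 50 μg/ml gentamicin LB agar.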

[6] = tested on: Pseudomonas aeruginosa; assay: Antimicrobial activity against Pseudomonas aeruginosa PAO1 harboring pUCP carrying VIM-13 gene by Etest method; format: functional; summary of the method: as §2
[7] = tested on: Pseudomonas aeruginosa; assay: Antimicrobial activity against Pseudomonas aeruginosa PAO1 by Etest method; format: functional
[8] = tested on: Escherichia coli; assay: Antimicrobial activity against Escherichia coli XL1-Blue harboring pUCP carrying VIM-1 gene by Etest method; format: functional; summary of the method: as §2
[9] = tested on: Escherichia coli; assay: Antimicrobial activity against Escherichia coli XL1-Blue harboring pUCP carrying VIM-13 gene by Etest method; format: functional; summary of the method: as §2
[10] = tested on: Escherichia coli; assay: Antimicrobial activity against Escherichia coli XL1-Blue by Etest method; format: functional
[11] = tested on: Escherichia coli; assay: Antimicrobial activity against Escherichia coli XL1-Blue harboring pGEM-T carrying aacA4 gene by Etest method; format: functional
[12] = tested on: Escherichia coli; assay: Antimicrobial activity against Escherichia coli XL1-Blue harboring pGEM-T carrying aacA4 Ala108Thr mutant gene by Etest method; format: functional
[13] = tested on: CC(=O)OCC1=C(C(=O)O)N2C(=O)[C@@H](NC(=O)Cc3cccs3)[C@H]2SC1; assay: (§3) Activity of Pseudomonas aeruginosa VIM-1 beta-lactamase
Summary of the method: (§4)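 GST-fused VIM-1 lacking signal peptide, purified, dialyzed in 50 mM HEPES pH 7.5 with 50 μM ZnSO4. Beta-lactam hydrolysis followed spectrophotometrically at 25°C in 50 mM HEPES pH 7.5, 50 μM ZnSO4, 20 μg/ml BSA.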

[14] = tested on: CC(C)(O/N=C(\C(=O)N[C@@H]1C(=O)N2C(C(=O)[O-])=C(C[n+]3ccccc3)CS[C@H]12)c1csc(N)n1)C(=O)O; assay: as §3; summary of the method: as §4
[15] = tested on: CC1(C)S[C@@H]2[C@H](NC(=O)Cc3ccccc3)C(=O)N2[C@H]1C(=O)O; assay: as §3; summary of the method: as §4
[16] = tested on: CC1(C)S[C@@H]2[C@H](NC(=O)[C@H](N)c3ccccc3)C(=O)N2[C@H]1C(=O)O; assay: as §3; summary of the method: as §4
[17] = tested on: CCN1CCN(C(=O)N[C@@H](C(=O)N[C@@H]2C(=O)N3[C@@H]2SC(C)(C)[C@@H]3C(=O)O)c2ccccc2)C(=O)C1=O; assay: as §3; summary of the method: as §4
[18] = tested on: CO/N=C(\C(=O)N[C@@H]1C(=O)N2C(C(=O)O)=C(COC(C)=O)CS[C@H]12)c1csc(N)n1; assay: as §3; summary of the method: as §4
[19] = tested on: CO/N=C(\C(=O)N[C@@H]1C(=O)N2C(C(=O)O)=C(COC(N)=O)CS[C@H]12)c1ccco1; assay: as §3; summary of the method: as §4
[20] = tested on: C[C@@H](O)[C@H]1C(=O)N2C(C(=O)O)=C(S[C@@H]3CN[C@H](C(=O)N(C)C)C3)[C@H](C)[C@H]12; assay: as §3; summary of the method: as §4
[21] = tested on: CC(=O)OCC1=C(C(=O)O)N2C(=O)[C@@H](NC(=O)Cc3cccs3)[C@H]2SC1; assay: (§5) Ratio of Kcat to Km for Pseudomonas aeruginosa VIM-1 beta-lactamase; summary of the method: as §4
[22] = tested on: CC(C)(O/N=C(\C(=O)N[C@@H]1C(=O)N2C(C(=O)[O-])=C(C[n+]3ccccc3)CS[C@H]12)c1csc(N)n1)C(=O)O; assay: as §5; summary of the method: as §4
[23] = tested on: CC1(C)S[C@@H]2[C@H](NC(=O)[C@H](N)c3ccccc3)C(=O)N2[C@H]1C(=O)O; assay: as §5; summary of the method: as §4
[24] = tested on: CCN1CCN(C(=O)N[C@@H](C(=O)N[C@@H]2C(=O)N3[C@@H]2SC(C)(C)[C@@H]3C(=O)O)c2ccccc2)C(=O)C1=O; assay: as §5; summary of the method: as §4
[25] = tested on: C[C@@H](O)[C@H]1C(=O)N2C(C(=O)O)=C(S[C@@H]3CN[C@H](C(=O)N(C)C)C3)[C@H](C)[C@H]12; assay: as §5; summary of the method: as §4
[26] = tested on: CC(=O)OCC1=C(C(=O)O)N2C(=O)[C@@H](NC(=O)Cc3cccs3)[C@H]2SC1; settings: Pseudomonas aeruginosa
[27] = tested on: CC(C)(O/N=C(\C(=O)N[C@@H]1C(=O)N2C(C(=O)[O-])=C(C[n+]3ccccc3)CS[C@H]12)c1csc(N)n1)C(=O)O; settings: Pseudomonas aeruginosa
[28] = tested on: CC1(C)S[C@@H]2[C@H](NC(=O)Cc3ccccc3)C(=O)N2[C@H]1C(=O)O; settings: Pseudomonas aeruginosa
[29] = tested on: CC1(C)S[C@@H]2[C@H](NC(=O)[C@H](N)c3ccccc3)C(=O)N2[C@H]1C(=O)O; settings: Pseudomonas aeruginosa
[30] = tested on: CCN1CCN(C(=O)N[C@@H](C(=O)N[C@@H]2C(=O)N3[C@@H]2SC(C)(C)[C@@H]3C(=O)O)c2ccccc2)C(=O)C1=O; settings: Pseudomonas aeruginosa
[31] = tested on: CO/N=C(\C(=O)N[C@@H]1C(=O)N2C(C(=O)O)=C(COC(C)=O)CS[C@H]12)c1csc(N)n1; settings: Pseudomonas aeruginosa
[32] = tested on: CO/N=C(\C(=O)N[C@@H]1C(=O)N2C(C(=O)O)=C(COC(N)=O)CS[C@H]12)c1ccco1; settings: Pseudomonas aeruginosa
[33] = tested on: C[C@@H](O)[C@H]1C(=O)N2C(C(=O)O)=C(S[C@@H]3CN[C@H](C(=O)N(C)C)C3)[C@H](C)[C@H]12; settings: Pseudomonas aeruginosa
[34] = tested on: CC(=O)OCC1=C(C(=O)O)N2C(=O)[C@@H](NC(=O)Cc3cccs3)[C@H]2SC1; settings: Pseudomonas aeruginosa; remark: listed apart in the source
[35] = tested on: CC(C)(O/N=C(\C(=O)N[C@@H]1C(=O)N2C(C(=O)[O-])=C(C[n+]3ccccc3)CS[C@H]12)c1csc(N)n1)C(=O)O; settings: Pseudomonas aeruginosa; remark: listed apart in the source
[36] = tested on: CC1(C)S[C@@H]2[C@H](NC(=O)Cc3ccccc3)C(=O)N2[C@H]1C(=O)O; settings: Pseudomonas aeruginosa; remark: listed apart in the source
[37] = tested on: CC1(C)S[C@@H]2[C@H](NC(=O)[C@H](N)c3ccccc3)C(=O)N2[C@H]1C(=O)O; settings: Pseudomonas aeruginosa; remark: listed apart in the source
[38] = tested on: CCN1CCN(C(=O)N[C@@H](C(=O)N[C@@H]2C(=O)N3[C@@H]2SC(C)(C)[C@@H]3C(=O)O)c2ccccc2)C(=O)C1=O; settings: Pseudomonas aeruginosa; remark: listed apart in the source
[39] = tested on: CO/N=C(\C(=O)N[C@@H]1C(=O)N2C(C(=O)O)=C(COC(C)=O)CS[C@H]12)c1csc(N)n1; settings: Pseudomonas aeruginosa; remark: listed apart in the source
[40] = tested on: CO/N=C(\C(=O)N[C@@H]1C(=O)N2C(C(=O)O)=C(COC(N)=O)CS[C@H]12)c1ccco1; settings: Pseudomonas aeruginosa; remark: listed apart in the source
[41] = tested on: C[C@@H](O)[C@H]1C(=O)N2C(C(=O)O)=C(S[C@@H]3CN[C@H](C(=O)N(C)C)C3)[C@H](C)[C@H]12; settings: Pseudomonas aeruginosa; remark: listed apart in the source

O=C(O)CN(CCN(CC(=O)O)CC(=O)O)CC(=O)O [EDETIC ACID]
IC50 [1]: 9.3 µM
IC50 [2]: 253 µM

C[C@@H](O)[C@H]1C(=O)N2C(C(=O)O)=C(SCCNC=N)C[C@H]12 [IMIPENEM ANHYDROUS]
MIC [3]: > 32 µg/mL
MIC [4]: 24 µg/mL (≈ 80.2 µM)
MIC [5]: > 32 µg/mL
MIC [6]: > 32 µg/mL
MIC [7]: 1.5 µg/mL (≈ 5.01 µM)
MIC [8]: 1 µg/mL (≈ 3.34 µM)
MIC [9]: 1 µg/mL (≈ 3.34 µM)
MIC [10]: 0.25 µg/mL (≈ 0.835 µM)

C[C@@H](O)[C@H]1C(=O)N2C(C(=O)O)=C(S[C@@H]3CN[C@H](C(=O)N(C)C)C3)[C@H](C)[C@H]12 [MEROPENEM]
MIC [3]: > 32 µg/mL
MIC [4]: 12 µg/mL (≈ 31.3 µM)
MIC [5]: > 32 µg/mL
MIC [6]: > 32 µg/mL
MIC [7]: 0.38 µg/mL (≈ 0.991 µM)
MIC [8]: 0.25 µg/mL (≈ 0.652 µM)
MIC [9]: 0.19 µg/mL (≈ 0.495 µM)
MIC [10]: 0.064 µg/mL (≈ 0.167 µM)

c1cnc2c(c1)ccc1cccnc12 [PHENANTHROLINE]
IC50 [1]: 73 µM
IC50 [2]: 69.3 µM

NC[C@H]1O[C@H](O[C@H]2[C@H](O)[C@@H](O[C@H]3O[C@H](CO)[C@@H](O)[C@H](N)[C@H]3O)[C@H](N)C[C@@H]2N)[C@H](N)C[C@@H]1O [TOBRAMYCIN]
MIC [3]: 16 µg/mL (≈ 34.2 µM)
MIC [4]: 48 µg/mL (≈ 103 µM)
MIC [11]: 2 µg/mL (≈ 4.28 µM)
MIC [12]: 2 µg/mL (≈ 4.28 µM)
MIC [10]: 0.25 µg/mL (≈ 0.535 µM)

Beta-lactamase VIM-1 (Pseudomonas aeruginosa) (from UniProt Q9XAY4)
Km [13]: 135 µM
kcat [13]: 449 s⁻¹
Km [14]: 1130 µM
kcat [14]: 42 s⁻¹
Km [15]: 1300 µM
kcat [15]: 418 s⁻¹
Km [16]: 1740 µM
kcat [16]: 307 s⁻¹
Km [17]: 1380 µM
kcat [17]: 374 s⁻¹
Km [18]: 285 µM
kcat [18]: 204 s⁻¹
Km [19]: 148 µM
kcat [19]: 239 s⁻¹
Km [20]: 72 µM
kcat [20]: 20 s⁻¹
kcat/Km [21]: 3.3e+06 M⁻¹ s⁻¹
kcat/Km [22]: 3.7 M⁻¹ s⁻¹
kcat/Km [23]: 180000 M⁻¹ s⁻¹
kcat/Km [24]: 270000 M⁻¹ s⁻¹
kcat/Km [25]: 280000 M⁻¹ s⁻¹

Class B carbapenemase VIM-13 (Pseudomonas aeruginosa) (from UniProt Q2HY42)
Km [26]: 76 µM
kcat [26]: 656 s⁻¹
Km [27]: 509 µM
kcat [27]: 10 s⁻¹
Km [28]: 1130 µM
kcat [28]: 757 s⁻¹
Km [29]: 197 µM
kcat [29]: 67 s⁻¹
Km [30]: 729 µM
kcat [30]: 362 s⁻¹
Km [31]: 233 µM
kcat [31]: 612 s⁻¹
Km [32]: 56 µM
kcat [32]: 283 s⁻¹
Km [33]: 15.5 µM
kcat [33]: 9 s⁻¹
kcat/Km [34]: 8.6e+06 M⁻¹ s⁻¹
kcat/Km [35]: 1.9 M⁻¹ s⁻¹
kcat/Km [36]: 670000 M⁻¹ s⁻¹
kcat/Km [37]: 340000 M⁻¹ s⁻¹
kcat/Km [38]: 490000 M⁻¹ s⁻¹
kcat/Km [39]: 2.6e+06 M⁻¹ s⁻¹
kcat/Km [40]: 5e+06 M⁻¹ s⁻¹
kcat/Km [41]: 592000 M⁻¹ s⁻¹

GENTAMICIN
MIC [3]: 48 µg/mL
MIC [4]: > 256 µg/mL
MIC [11]: 1 µg/mL
MIC [12]: 1 µg/mL
MIC [10]: 0.19 µg/mL
